Source: PubChem (The Scripps Research Institute Molecular Screening Center)
Only some compounds are listed: those with a hit (about 1.2% of all), similar ones and a draw of the others.
proCasp3 act = activates human procaspase-3; hit rate 0.11% among 330,000; recombinant procaspase-3 D3A, Ac-DEVD-pNA absorbance 405 nm; activation, % at 8.5 µM; P42574; AID 463141;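 active = activation above the mean of all tested compounds plus 3 SD, cut at about 21% in these data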;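 also: 0% = DMSO alone and 100% = DMSO wells spiked with extra 5 µM PC-3 D3A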
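assay system = Procaspase-3 D3A mutant | signal = absorbance at 405 nm, 0 and 120 min | times = 1 h preincubation plus 2 h reaction at 25 °C | repeats = single replicate | read-out = % activation between DMSO and enzyme-spiked controls | medium = Zinc-free HEPES saline buffer with Triton X-100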
PP5 primary = inhibitors of human protein phosphatase 5 (PP5) | P53041 | purified PP5c, OMFP substrate fluorescence | inhibition, % at 6.7 µM | hit rate 0.18% among 320,000;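 active = inhibition above the campaign's mean inhibition across all tested compounds plus 3 SD, cut at about 9.5% in these data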;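 also: 0% = DMSO only and 100% = 100 µM cantharidin control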
Target sequence (P53041 whole entry, looked up): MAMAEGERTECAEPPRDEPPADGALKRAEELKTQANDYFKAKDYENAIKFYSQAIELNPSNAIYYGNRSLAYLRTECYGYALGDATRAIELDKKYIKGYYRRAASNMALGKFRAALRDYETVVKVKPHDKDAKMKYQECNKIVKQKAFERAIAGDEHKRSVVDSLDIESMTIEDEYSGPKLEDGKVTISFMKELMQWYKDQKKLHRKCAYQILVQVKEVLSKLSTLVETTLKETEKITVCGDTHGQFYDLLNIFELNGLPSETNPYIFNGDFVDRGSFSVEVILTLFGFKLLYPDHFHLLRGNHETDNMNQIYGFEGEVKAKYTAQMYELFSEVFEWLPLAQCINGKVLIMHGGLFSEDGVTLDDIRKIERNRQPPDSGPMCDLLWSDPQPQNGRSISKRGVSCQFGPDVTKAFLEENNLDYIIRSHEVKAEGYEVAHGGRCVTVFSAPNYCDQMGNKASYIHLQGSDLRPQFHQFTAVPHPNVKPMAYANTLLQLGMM
PP1 inh = PP1-alpha (human) inhibition in PP5 counter-screen; AID 2235; hit rate 0.9% among 320,000; inhibition, % at 6.7 µM; purified PP1alpha, OMFP fluorescence;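 active = inhibition above the mean inhibition of all tested compounds plus 3 SD, computed separately for each screening campaign, cut at about 15% in these data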
proCasp7 act = counter-screen: procaspase-7 (human) activation; hit rate 0.093% among 330,000; AID 463210; activation, % at 8.5 µM; P55210; recombinant procaspase-7, Ac-DEVD-pNA absorbance 405 nm; D23A/D198A/D206A triple mutant, cannot self-cleave; scale: DMSO 0, 5 µM enzyme 100;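 active = percent activation above the screen-wide mean plus 3 SD, cut at about 25% in these data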
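Assay system: Uncleavable procaspase-7 mutant enzyme; Input: 2 µM procaspase-7 mutant as dispensed; Also added: DEVD-pNA substrate; Medium: Zinc-free HEPES pH 7.4 with 300 mM NaCl, 0.01% Triton X-100; Timing: 1 h compound preincubation, 2 h substrate cleavage, 25 °C; Measured by: Epi-absorbance of released pNA at 405 nm, two timepoints.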
* hit, by the source's call; . = not tested or not shown.

SMILES | proCasp3 act | PP5 primary | PP1 inh | proCasp7 act
CCOC(=O)c1c(NC(=O)CSc2nnc3c(n2)[nH]c2ccc(F)cc23)sc(C(C)=O)c1C | 0 | 2 | -4 | -15
COC(=O)c1ccc2c(c1)N(Cc1nc(-c3ccc(Cl)cc3)oc1C)C(=O)C1CCCN21 (stereo unspecified) | -6 | 2 | 16* | -9
Cc1ccc(C(=O)Nc2nnc(CC(=O)N/N=C/c3ccncc3)s2)cc1 | -2 | 2 | 15* | 4
O=C(O)c1ccc(N2N=C(c3ccccc3)CC2c2ccccc2)cc1 (stereo unspecified) | 4 | 0 | 4 | -5
Cc1cnc(C(=O)OC(C)C(=O)Nc2ccc3c(c2)OCCO3)cn1 (stereo unspecified) | 1 | 6 | 4 | -2
CNC(=O)c1[nH]cnc1C(=O)N[C@@H](CCCCNC(=O)OC(C)(C)C)C(=O)OC(C)(C)C | 4 | 1 | 8 | -1
COc1ccccc1-c1nnc(SCC(=O)c2ccc(C3CCCCC3)cc2)n1Cc1ccco1 | -5 | 1 | 17* | 6
O=C(Nc1ccc(-c2nc3ncccc3o2)cc1)c1ccco1 | -2 | 3 | 6 | -9
O=C(Nc1nnc(-c2ccccc2)o1)c1cc(Cl)sc1Cl | 3 | 2 | 0 | 0
Cc1ccc(NC(=O)Cn2c(O)c(N=NC(=O)c3cc([N+](=O)[O-])ccc3O)c3ccccc32)cc1 | -2 | 0 | -1 | 7
COc1cc(-c2nc3cc(C)ccn3c2NC2CCCCC2)ccc1-c1ccc(C(C)=O)cc1 | -6 | 2 | 18* | -5
COc1ccccc1-c1nnc(NC(=O)c2ccc(S(=O)(=O)N(C)CC3CCCO3)cc2)o1 (stereo unspecified) | 0 | 3 | 17* | -3
CCOc1ccccc1N1Cc2cc(C)c(C)cc2C1 | -4 | 3 | 15* | -2
COc1ccccc1NC(=O)c1cc(C(=O)Nc2ccccc2OC)n(C)n1 | 2 | 4 | 5 | -3
COCCN1C(=O)C(O)=C(C(=O)c2ccco2)C1c1cccc(Oc2ccccc2)c1 (stereo unspecified) | -9 | 1 | 25* | -28
CCOc1ccc(N2C(=O)/C(=C\c3ccccc3OC)S(=O)(=O)C2c2cccc([N+](=O)[O-])c2)cc1 (stereo unspecified) | -4 | 0 | 1 | 8
CCCCNc1c(-c2ccc(-c3ccc(C(C)=O)cc3)c(OC)c2)nc2cnccn12 | -16 | 5 | 17* | -22
Cc1cc(C)nc(SCC(=O)NN=Cc2ccc(C)o2)n1 | 6 | . | . | 0
CC(C)N1CCc2c(sc(NC(=O)c3ccc(S(=O)(=O)N4CCc5ccccc54)cc3)c2C(N)=O)C1 | -15 | 4 | 17* | 12
COc1ccc(NC(=O)CCOc2ccccc2C)cc1S(=O)(=O)N1CCCCC1 | 7 | 2 | 0 | 2
O=c1c2ccccc2nc(/C=C/c2cccnc2)n1CCc1ccccc1 | -21 | 5 | 16* | -10
COc1ccc(NC(=O)CN(C)C(=O)c2c(C)nn(Cc3ccc(C)cc3)c2Cl)cc1 | 6 | 2 | 0 | 0
CC(C)C[C@H](NC(=O)c1nc[nH]c1C(=O)NCC(=O)OCc1ccccc1)C(=O)OCc1ccccc1 | -1 | 2 | 9 | 0
CC(C)(CO)Nc1nc(Cl)nc(NC2CCCCC2)n1 | 5 | 0 | -3 | 6
Cc1ccc(S(=O)(=O)N(CC(=O)NCC2CCCO2)Cc2ccc(F)cc2)cc1 (stereo unspecified) | -11 | 3 | 15* | -1
SMILES | proCasp3 act | PP5 primary | PP1 inh | proCasp7 act
Cc1ccc(NC2=NCC(=O)N2C2CCCC2)cc1 | 1 | -2 | -4 | 4
O=C(CC1(O)C(=O)c2ccccc2C1=O)c1ccccc1 | 2 | -3 | -13 | -13
Cc1ccc(-c2cc(C(=O)N/N=C/C=C/c3ccccc3)n[nH]2)s1 | -3 | 8 | 15* | 0
Cc1cc(O)c(-c2cc(C(=O)NCc3ccc4c(c3)OCO4)[nH]n2)cc1C | -1 | 2 | 16* | -12
O=C(O)COc1ccc(/C=C2/SC(=S)N(Cc3ccccc3)C2=O)cc1 | -4 | 2 | 15* | -3
CCOc1ccc(/C=C/C2=Cc3c(sc(NC(=O)CSc4n[nH]c(N)n4)c3C#N)C(C)(C)C2)cc1 | -7 | 2 | 22* | -6
OC(CNCCC1C=Nc2ccccc21)Cn1c2ccc(Cl)cc2c2cc(Cl)ccc21 (stereo unspecified) | -13 | 4 | 17* | 2
Cc1ccc(-c2csc(C3C(N)=NC(S)=C(C#N)C34CCCCC4)n2)cc1 (stereo unspecified) | 0 | 4 | 17* | -4
O=c1c2c3c(sc2nc(N2CCNCC2)n1-c1cccc(Cl)c1)CCCCC3 | -1 | 1 | 15* | 6
C=C1c2cccc(O)c2C(O)=C2C(=O)[C@]3(O)C(O)=C(C(N)=O)C(=O)[C@@H](N(C)C)[C@@H]3[C@@H](O)[C@H]12 | 9 | 1 | 50* | -17
COc1ccccc1CNC(=O)c1ccc2c(=O)n(CCCN3CCCC3=O)c(=S)[nH]c2c1 | 2 | 1 | -4 | -9
O=C(OC[C@H]1O[C@@H](OC(=O)c2cc(O)c(O)c(OC(=O)c3cc(O)c(O)c(O)c3)c2)[C@H](OC(=O)c2cc(O)c(O)c(OC(=O)c3cc(O)c(O)c(O)c3)c2)[C@@H](OC(=O)c2cc(O)c(O)c(OC(=O)c3cc(O)c(O)c(O)c3)c2)[C@@H]1OC(=O)c1cc(O)c(O)c(OC(=O)c2cc(O)c(O)c(O)c2)c1)c1cc(O)c(O)c(OC(=O)c2cc(O)c(O)c(O)c2)c1 | -18 | 4 | 82* | -22
Cc1ccc(S(=O)(=O)N(C)c2ccc(C(=O)N(CC(C)C)C3CCS(=O)(=O)C3)cc2)cc1 (stereo unspecified) | -15 | -1 | -4 | 13
O=C1CC(=C(c2ccccc2)c2ccccc2)C(=O)N1CCCN1CCN(c2cccc(Cl)c2)CC1 | 5 | 4 | 17* | 5
Cc1ccc(NC(=O)Nc2ccc3c(c2)OCO3)c(Br)c1 | -15 | -11 | 17* | -10
COc1ccc(NC(=O)COC(=O)C2CCN(S(=O)(=O)c3cccs3)CC2)cc1OC | 2 | . | . | -7
CCc1c(C2(O)CCCCC2)[nH]c2ccc(C#N)cc12 | -7 | 1 | 4 | -4
Cc1ccc(-c2cnc3ccccc3n2)cc1C | 3 | 3 | -4 | -4
Cc1cc(C)cc(C(=O)NC(CC(N)=O)c2ccc(N3CCC(Cc4ccccc4)CC3)c([N+](=O)[O-])c2)c1 (stereo unspecified) | -11 | 4 | 7 | 0
COc1ccccc1NC(=O)Nc1nc(CC(=O)Nc2ccc(F)cc2)cs1 | 11 | 4 | -2 | 0
